In the library only some 1.8% were active in any assay of this set; here they are far more common.
SIAE inh: blocks human sialic acid acetylesterase; Q9HAT2; SIAE FP-Rh probe binding, fluorescence polarization; inhibition, % at 9.66 µM; 370,000 compounds, 0.69% hits;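 active means inhibition above a cutoff: mean of compounds within the control limits plus 3 SD of those, cut at about 17% in these data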
TCR CD3 inh: inhibitors of human TCR-CD3 interaction. TAMRA-labeled TCR probe fluorescence, biochemical. 360,000 compounds, 0.37% hits. inhibition, % at 9.4 µM; in the data active means inhibition above about 19%;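 further: recombinant mutant TCR 2C K166C tagged with TAMRA read by polarization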
HTRA1 inhibitor: HTRA1 (human) protease inhibition; recombinant HTRA1, FP-rhodamine activity-based probe, fluorescence polarization; inhibition, % at 5.96 µM; Q92743; 340,000 compounds, 0.5% hits; in the data active means inhibition above about 36%
Tn6 DDE FP: disrupts Tn6 cyclic peptide binding to fibrin D-Dimer-E complex | P02675 | Fibrin DD(E) TRITC-Tn6 fluorescence polarization displacement | inhibition, % at 8.3 µM | 370,000 compounds, 0.21% hits | AID 720509;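 active means inhibition above a per-campaign cutoff: mean of compounds within control limits plus 3 SD, cut at about 15% in these data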
Target sequence (P02675 whole entry, looked up): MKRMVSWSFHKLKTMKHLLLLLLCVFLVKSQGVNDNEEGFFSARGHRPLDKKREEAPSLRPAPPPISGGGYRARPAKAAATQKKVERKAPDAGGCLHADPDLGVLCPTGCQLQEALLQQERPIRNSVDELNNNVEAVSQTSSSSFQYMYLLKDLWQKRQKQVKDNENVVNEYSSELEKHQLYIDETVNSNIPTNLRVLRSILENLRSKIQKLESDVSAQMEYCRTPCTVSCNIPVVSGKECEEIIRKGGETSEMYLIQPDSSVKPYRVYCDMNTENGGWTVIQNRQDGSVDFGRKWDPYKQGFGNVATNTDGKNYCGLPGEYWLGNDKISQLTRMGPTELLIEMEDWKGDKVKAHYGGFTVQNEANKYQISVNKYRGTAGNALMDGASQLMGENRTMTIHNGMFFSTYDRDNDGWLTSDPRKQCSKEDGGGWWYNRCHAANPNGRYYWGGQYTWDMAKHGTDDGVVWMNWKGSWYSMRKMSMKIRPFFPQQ
ABHD4 inh: ABHD4 (mouse) inhibition, primary FP screen; purified mABHD4, FP-Rh probe fluorescence polarization; inhibition, % at 8.92 µM; 370,000 compounds, 0.54% hits; AID 720543;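 active means inhibition exceeding the mean over every tested compound plus 3 SD, cut at about 30% in these data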
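Test system: mouse ABHD4 enzyme, wild type. Reagent: FP-Rh fluorescent activity-based probe, added after compound pre-incubation. Timing: pre-incubation 45 min, probe exposure 60 min, at 25 °C. Technique: FP readout, ex 525 nm / em 598 nm. Benchmarks: high control S159A mutant with DMSO, low control median of compound wells.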
Tn7 DDE FP: inhibitors of Tn7 peptide binding to human fibrin DD(E); P02675; inhibition, % at 8.3 µM; AID 720508; FP displacement of FITC-Tn7 peptide from fibrin DD(E); 0% = median of compound wells per plate; 370,000 compounds, 0.13% hits;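 active means inhibition above the mean of compounds falling within the control limits plus 3 SD of them, cut at about 14% in these data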
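Assay system: human fibrin DD(E). Input: DD(E) 2 µM final. Medium: Tris buffer with calcium and detergent, pH 7.8. Compound dosing: single point at 8.3 µM. Timing: 10 min plus 3 h, room temperature. Technique: fluorescence polarization of the labelled Tn7 tracer. Read-out: percent inhibition. Replicates: singlicate testing.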
SIAE confirm: human SIAE inhibition, confirmation | SIAE FP-Rh activity-based probe, fluorescence polarization | 2,300 compounds, 13% hits | inhibition, % at 9.66 µM | AID 1117263 | shares compounds with SIAE inh;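 active means mean inhibition of the replicates above the hit cutoff set in the primary screen, cut at about 17% in these data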;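 further: inhibitors lower polarization as more probe stays unbound to SIAE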
Large screens that a line does not name were inactive (follow-up assays come after a bar, where shown).

CCOC(=O)c1[nH]c(C)c(C(=O)N2CCOCC2)c1C	SIAE inh 22 | SIAE confirm inactive
Cc1ccc(-c2nc(Nc3ccc(O)cc3)c3ccccc3n2)cc1	SIAE inh 17.1 | SIAE confirm inactive
CCN1C(=O)/C(=C2/Sc3ccccc3N2CC)S/C1=N\c1ncn[nH]1	SIAE inh 19 | SIAE confirm inactive
O=C(c1ccc(Cn2c(=S)[nH]c3ccccc3c2=O)cc1)N1CCN(c2ccccn2)CC1	SIAE inh 23 | SIAE confirm inactive
CCOC(=O)[C@]12CCCC3=C1N(CCC3)C(=O)[C@@H](CC(=O)NCc1ccc(C)o1)C2	none (no result: TCR CD3 inh, HTRA1 inhibitor)
C[C@@H]1CN([C@@H](C)CN(C)C)C(=O)c2cc(NC(=O)Nc3ccccc3)ccc2O[C@@H](C)CCCCO[C@H]1CN(C)S(=O)(=O)c1ccc(F)cc1	none (no result: TCR CD3 inh, HTRA1 inhibitor)
CC(/C=C/c1ccc(N(C)C)cc1)=N/N=C1/NC(=O)CC(C(=O)Nc2ccc(Cl)cc2)S1 (stereo not drawn)	none
O=C(CC[C@H]1O[C@@H](n2cnc3c(NC(=O)c4ccccc4)ncnc32)[C@H](O)[C@@H]1O)NCC1CCN(Cc2ccccc2)CC1	SIAE inh 34 (no result: HTRA1 inhibitor) | SIAE confirm 27
O=C(Nc1ccc(Nc2ccccc2)cc1)c1ccc(Cl)cc1[N+](=O)[O-]	SIAE inh 21 (no result: HTRA1 inhibitor) | SIAE confirm inactive
COC[C@H]1CCCN1c1ccc2c(c1)OCCCN(C1CC1)S2(=O)=O	none (no result: TCR CD3 inh, HTRA1 inhibitor)
O=C(Nc1ccccc1Cl)Nc1ccccc1Cl	none
O=C(CCc1ccccc1)N[C@H]1[C@@H](OC(=O)c2ccc([N+](=O)[O-])cc2)CCC[C@]12C(=O)N(Cc1ccccc1)c1ccccc12	none (no result: TCR CD3 inh, HTRA1 inhibitor)
Cc1ccc(-n2[nH]c(C)c(C=Nc3ccc4[nH]c(=O)[nH]c4c3)c2=O)cc1C	none
O=C(COC(=O)c1ccccc1O)Nc1ccc(N2CCOCC2)cc1	SIAE inh 17 | SIAE confirm inactive
COc1ccc(N2CCN(c3ncnc4scc(-c5ccc(C)cc5)c34)CC2)cc1	SIAE inh 17 | SIAE confirm inactive
C[C@@H]1CN(C(=O)OC(C)(C)C)CCN1c1ccc(N2CCN(Cc3ccccc3)[C@@H](C)C2)c(C#N)c1	none (no result: HTRA1 inhibitor)
O=C(c1ccccc1)c1ccncc1	SIAE inh 28 | SIAE confirm inactive
O=C(CC1CCCC1)N1CC[C@H]2[C@H](CCCN2Cc2ccc(F)cc2)C1	none (no result: TCR CD3 inh, HTRA1 inhibitor)
CC(=O)c1ccc(C(=O)Nc2nnc(-c3ccc(Cl)cc3)o2)cc1	none
CCOC(=O)C1=C(C(=O)OCC)C2N(Cc3ccccc3)c3ccccc3[C@@]23C[C@@H](C(=O)OC)N(S(=O)(=O)c2ccc(C(F)(F)F)cc2)C3=N1 (stereo partly drawn)	none (no result: HTRA1 inhibitor)
COC(=O)c1cccc(Cn2ccc3ccc(-c4ccc5ccn(C(=O)c6ccc(C)cc6)c5c4)cc32)c1	none (no result: TCR CD3 inh, HTRA1 inhibitor)
Nc1ncnc2c1ncn2[C@@H]1O[C@H](C(=O)N[C@@H](CCc2ccccc2)C(=O)N2CCN(C(=O)N3CCOCC3)CC2)[C@@H](O)[C@H]1O	SIAE inh 70 (no result: HTRA1 inhibitor) | SIAE confirm 73
S=C(NCCCCN(Cc1ccc(Cl)cc1)c1ccc(Br)cn1)NCCCc1cnc[nH]1	SIAE inh 24 (no result: HTRA1 inhibitor) | SIAE confirm 28
OC(c1ccc(CN2CCCCC2)cc1)c1ncc(-c2ccccc2)[nH]1 (stereo not drawn)	SIAE inh 24 (no result: HTRA1 inhibitor) | SIAE confirm inactive
COc1cc(C2Nc3c(F)cccc3C3C=CCC32)cc(Br)c1OC (stereo not drawn)	none
Brc1ccccc1Cn1nnc(-c2ccc(N3CCOCC3)cc2)n1	none (no result: TCR CD3 inh, HTRA1 inhibitor)
COC(=O)[C@]12C[C@H](CC(=O)NCCCCc3ccccc3)C(=O)N(Cc3cccc4ccccc34)C1=C[C@H](C1CCCC1)O[C@@H]2C	none (no result: TCR CD3 inh, HTRA1 inhibitor)
CC(C)CN(C(=O)COC(=O)/C=C/c1cccs1)c1c(N)n(Cc2ccccc2)c(=O)[nH]c1=O	none
CCOc1cccc(/C=N/N2CCN(c3ccc(Cl)cc3)CC2)c1O	SIAE inh 21 | SIAE confirm inactive
COc1ccc(-c2[nH]c(-c3ccc4c(c3)OCO4)nc2-c2ccccc2)cc1	SIAE inh 21 | SIAE confirm inactive
CCCCCCCCC(c1nc2ccccc2[nH]1)N1CCN=C1c1cc2ccccc2[nH]1 (stereo not drawn)	SIAE inh 21.7 (no result: HTRA1 inhibitor) | SIAE confirm 28.5
CNC(=S)N(Cc1cccs1)Cc1cc2cc(OC)ccc2[nH]c1=O	SIAE inh 42.4 | SIAE confirm 72.6
Cc1ccc(N(CC(=O)NC2CCCC2)C(=O)CCC(=O)Nc2nccs2)cc1C	SIAE inh 17.9 | SIAE confirm inactive
COc1ccc(-c2cc(C(=O)NN=C/C(C)=C/c3ccccc3)[nH]n2)cc1	none (no result: TCR CD3 inh, HTRA1 inhibitor)
CCOC(=O)Cn1cc(CN2CCS(=O)(=O)N(Cc3ccccc3)C(C(=O)OC)C2)nn1 (stereo not drawn)	none (no result: TCR CD3 inh, HTRA1 inhibitor)
CCOC(=O)c1c[nH]n(-c2ccc(C)cc2)c1=O	SIAE inh 18 | SIAE confirm inactive
O=C(O)CCC(=O)Nc1nc(-c2ccccc2)cs1	SIAE inh 19 | SIAE confirm inactive
COC(=O)[C@@]12CCCCC3=C1N(CCC3)C(=O)[C@H]2CC(=O)NCc1ccc(OC)c(OC)c1	none (no result: TCR CD3 inh, HTRA1 inhibitor)
Cn1c(O)c(C2=c3ccccc3=NC2=O)[nH]c1=S	none
COc1ccc(CN2CCN(Cc3ccccc3F)CC2)c(OC)c1	SIAE inh 17 | SIAE confirm inactive
CCCCOc1ccc(C(=O)NC2CCCCN(Cc3cccc(C(F)(F)F)c3)C2=O)cc1 (stereo not drawn)	none (no result: TCR CD3 inh, HTRA1 inhibitor)
O=C(Nc1ccccc1)c1cn2ccccc2n1	SIAE inh 18 | SIAE confirm inactive
Cc1sc(NC(=O)CS(=O)(=O)c2ccccc2)c(C(N)=O)c1C	SIAE inh 17 | SIAE confirm inactive
Cc1cc(N2CC(C(=O)NCc3cccs3)CC2=O)ccc1C(C)C (stereo not drawn)	SIAE inh 18.0 | SIAE confirm inactive
O=c1[nH]n2c(=O)c3c([nH]c2c1N=Nc1cccc(Cl)c1)CCC3	none
CCCn1cnc2cc(NCc3cccc(OC)c3O)ccc21	SIAE inh 24.6 | SIAE confirm inactive
NNC(=O)c1ccc(Cn2cccn2)o1	SIAE inh 21 | SIAE confirm inactive
Cc1cccc(C2=CC(=O)CC(C)(C)C2=O)c1	none (no result: HTRA1 inhibitor)
CCOC(=O)C(NC(=O)Nc1ccc(F)cc1F)(Oc1ccc(F)cc1)C(F)(F)F (stereo not drawn)	none
COc1ccc(C(=O)CCNc2ccc3c(c2)OCCO3)cc1	SIAE inh 18 | SIAE confirm inactive
O=C(NCC(=O)N1CCN(c2ncccn2)CC1)c1ccc(F)cc1	SIAE inh 22.5 | SIAE confirm inactive
CC(/C=C/c1ccc(N(C)C)cc1)=N\N=C1\NC(=O)CC(C(=O)Nc2ccccc2)S1 (stereo not drawn)	SIAE inh 19.1 | SIAE confirm inactive
